The text below walks through data of ChEMBL document CHEMBL4304834, “3-Amino-chromanes and Tetrahydroquinolines as Selective 5-HT2B, 5-HT7, or σ1 Receptor Ligands” (ACS Med Chem Lett, 2019).

Assay type in all cases: cell-based
Experiment [1] addresses T1, Alpha-2C adrenergic receptor (Homo sapiens) (UniProt P18825).
T1 sequence (whole entry): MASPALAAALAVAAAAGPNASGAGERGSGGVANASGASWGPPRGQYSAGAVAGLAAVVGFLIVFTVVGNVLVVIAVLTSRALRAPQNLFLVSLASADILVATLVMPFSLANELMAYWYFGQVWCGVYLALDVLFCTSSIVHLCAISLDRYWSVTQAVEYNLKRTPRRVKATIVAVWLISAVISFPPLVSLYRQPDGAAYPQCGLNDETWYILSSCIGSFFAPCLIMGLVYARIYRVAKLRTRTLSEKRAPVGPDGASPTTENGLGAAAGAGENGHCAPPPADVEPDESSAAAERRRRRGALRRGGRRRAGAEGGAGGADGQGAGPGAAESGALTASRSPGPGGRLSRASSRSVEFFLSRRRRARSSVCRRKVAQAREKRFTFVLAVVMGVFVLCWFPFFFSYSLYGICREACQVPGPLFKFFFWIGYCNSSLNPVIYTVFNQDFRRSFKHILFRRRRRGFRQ
In words: Displacement of [3H]-Rauwolscine from human recombinant adrenergic Alpha2C receptor expressed in stable MDCK cells at 10 uM after 90 mins by microbeta scintillation counting method relative to control. (In general: In a radioligand displacement assay an active substance lowers the binding of a labelled ligand.)

Experiment [2] concerns the target T2, Muscarinic acetylcholine receptor M4 (Homo sapiens, UniProt P08173).
T2 sequence (P08173 whole entry): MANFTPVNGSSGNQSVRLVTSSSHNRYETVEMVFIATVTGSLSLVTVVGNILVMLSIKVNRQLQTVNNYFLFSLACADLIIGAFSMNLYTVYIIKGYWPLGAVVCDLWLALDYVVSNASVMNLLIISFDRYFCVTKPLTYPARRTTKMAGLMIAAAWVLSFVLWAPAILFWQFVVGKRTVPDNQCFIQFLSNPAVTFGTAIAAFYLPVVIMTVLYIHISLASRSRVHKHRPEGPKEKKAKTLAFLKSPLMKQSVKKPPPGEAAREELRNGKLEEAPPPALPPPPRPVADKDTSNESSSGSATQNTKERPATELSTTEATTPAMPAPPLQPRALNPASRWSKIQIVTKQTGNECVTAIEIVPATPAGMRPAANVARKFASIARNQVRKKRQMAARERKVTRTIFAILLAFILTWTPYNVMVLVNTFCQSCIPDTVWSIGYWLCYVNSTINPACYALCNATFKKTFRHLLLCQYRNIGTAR
In words: Displacement of [3H]-QNB/[3H]-NMS from human recombinant Muscarinic acetylcholine M4 receptor expressed in stable CHO cells after 90 mins by microbeta scintillation counting method. In a few lines:
(§1)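 Radioligand binding was run by the NIMH Psychoactive Drug Screening Program. Compounds were first screened at 10 μM. Those giving ≥50% binding were taken to full competition curves. Ki is reported as pKi from a sigmoidal curve fit of triplicate measurements in a single experiment; the error is the curve-fit error.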

The target of experiment [3] is T3, 5-hydroxytryptamine receptor 3A (Homo sapiens, UniProt P46098).
T3 sequence (P46098 whole entry): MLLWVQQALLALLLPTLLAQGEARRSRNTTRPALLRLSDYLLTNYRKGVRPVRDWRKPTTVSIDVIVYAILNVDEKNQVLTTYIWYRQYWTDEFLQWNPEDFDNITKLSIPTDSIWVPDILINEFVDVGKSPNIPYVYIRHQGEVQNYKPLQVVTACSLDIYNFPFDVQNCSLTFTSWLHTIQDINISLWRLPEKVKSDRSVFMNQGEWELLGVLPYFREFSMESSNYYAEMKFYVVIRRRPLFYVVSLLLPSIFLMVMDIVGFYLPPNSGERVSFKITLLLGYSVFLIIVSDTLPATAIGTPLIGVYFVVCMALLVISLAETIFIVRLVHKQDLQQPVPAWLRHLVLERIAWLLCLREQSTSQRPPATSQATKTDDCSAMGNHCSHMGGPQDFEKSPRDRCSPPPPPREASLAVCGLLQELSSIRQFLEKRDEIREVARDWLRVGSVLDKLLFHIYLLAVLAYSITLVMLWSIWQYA
The experiment in a line: Displacement of [3H]-GR65630 from human recombinant 5-HT3 receptor expressed in HEKT cells after 90 mins by microbeta scintillation counting method. In short, it runs like this:
(§2)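 Radioligand binding run by the NIMH Psychoactive Drug Screening Program. […] Otherwise Ki comes from sigmoidal curve fits of triplicate measurements in a single experiment, or is averaged over repeated experiments each run in triplicate.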

Experiment [4] addresses 5-hydroxytryptamine receptor 6 (Homo sapiens, UniProt P50406). In words: Displacement of [3H]-LSD from human recombinant 5-HT6 receptor expressed in stable HEK cells after 90 mins by microbeta scintillation counting method. In a few lines:
as §2

The target in experiment [5] is 5-hydroxytryptamine receptor 1D (Homo sapiens, UniProt P28221). The experiment in a line: Displacement of [3H]5-CT from human recombinant 5-HT1D receptor transiently expressed in HEKT cells at 10 uM after 90 mins by microbeta scintillation counting method relative to control.
5-hydroxytryptamine receptor 1D, sequence (P28221 whole entry): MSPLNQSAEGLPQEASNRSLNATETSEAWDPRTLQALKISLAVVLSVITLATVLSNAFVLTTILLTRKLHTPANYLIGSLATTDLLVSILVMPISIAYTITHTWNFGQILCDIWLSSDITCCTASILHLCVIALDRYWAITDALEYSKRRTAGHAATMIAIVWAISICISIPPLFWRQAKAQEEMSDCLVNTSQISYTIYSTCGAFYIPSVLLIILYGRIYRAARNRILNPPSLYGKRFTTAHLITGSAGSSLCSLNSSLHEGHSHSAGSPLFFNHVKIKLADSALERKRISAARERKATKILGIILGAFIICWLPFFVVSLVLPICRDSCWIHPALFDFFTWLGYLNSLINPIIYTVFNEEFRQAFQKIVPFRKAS
The target of experiment [6] is T4, Muscarinic acetylcholine receptor M4 (Homo sapiens) (UniProt P08173).
T4 sequence (whole entry): T2 sequence (P08173 whole entry)
The experiment in a line: Displacement of [3H]-QNB/[3H]-NMS from human recombinant Muscarinic acetylcholine M4 receptor expressed in stable CHO cells at 10 uM after 90 mins by microbeta scintillation counting method relative to control.

Experiment [7] has as its target T5, Muscarinic acetylcholine receptor M2 (Homo sapiens, UniProt P08172).
T5 sequence (P08172 whole entry): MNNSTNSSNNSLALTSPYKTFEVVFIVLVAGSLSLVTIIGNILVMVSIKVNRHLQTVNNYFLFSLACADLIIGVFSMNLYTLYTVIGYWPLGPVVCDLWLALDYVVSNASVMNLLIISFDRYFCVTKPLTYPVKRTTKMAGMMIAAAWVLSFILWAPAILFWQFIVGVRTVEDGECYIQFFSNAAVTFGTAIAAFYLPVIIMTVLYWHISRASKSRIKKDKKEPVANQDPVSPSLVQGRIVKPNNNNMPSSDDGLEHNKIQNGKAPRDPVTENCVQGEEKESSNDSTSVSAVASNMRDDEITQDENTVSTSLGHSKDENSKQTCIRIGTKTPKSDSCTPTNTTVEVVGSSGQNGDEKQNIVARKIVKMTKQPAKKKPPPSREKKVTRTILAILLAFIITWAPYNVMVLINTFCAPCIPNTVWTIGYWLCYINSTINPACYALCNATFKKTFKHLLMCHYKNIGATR
The experiment in a line: Displacement of [3H]-QNB/[3H]-NMS from human recombinant Muscarinic acetylcholine M2 receptor expressed in stable CHO cells after 90 mins by microbeta scintillation counting method. In short, it runs like this: as §1

Experiment [8] deals with Beta-3 adrenergic receptor (Homo sapiens, UniProt P13945). The experiment in a line: Displacement of [3H]-CGP12177 from human recombinant adrenergic Beta3 receptor expressed in Flp-In HEK cells after 90 mins by microbeta scintillation counting method. In a few lines: as §2
Beta-3 adrenergic receptor, sequence (P13945 whole entry): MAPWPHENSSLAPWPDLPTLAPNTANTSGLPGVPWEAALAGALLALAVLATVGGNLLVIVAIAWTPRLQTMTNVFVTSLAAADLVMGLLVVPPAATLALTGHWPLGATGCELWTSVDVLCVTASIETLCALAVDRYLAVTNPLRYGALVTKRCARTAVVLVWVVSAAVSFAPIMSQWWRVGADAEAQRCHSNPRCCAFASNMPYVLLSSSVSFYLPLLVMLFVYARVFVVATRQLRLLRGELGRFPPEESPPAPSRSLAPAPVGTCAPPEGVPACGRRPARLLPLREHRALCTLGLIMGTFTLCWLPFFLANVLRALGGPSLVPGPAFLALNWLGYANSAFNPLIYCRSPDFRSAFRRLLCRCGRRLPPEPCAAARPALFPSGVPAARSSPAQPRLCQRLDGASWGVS
Experiment [9] deals with Histamine H4 receptor (Homo sapiens, UniProt Q9H3N8). The experiment in a line: Displacement of [3H]-Histamine from human recombinant histamine H4 receptor expressed in HEKT cells after 90 mins by microbeta scintillation counting method. In short, it runs like this:
as §2

SMILES strings stand for the structures.

5-hydroxytryptamine receptor 6, sequence (P50406 whole entry): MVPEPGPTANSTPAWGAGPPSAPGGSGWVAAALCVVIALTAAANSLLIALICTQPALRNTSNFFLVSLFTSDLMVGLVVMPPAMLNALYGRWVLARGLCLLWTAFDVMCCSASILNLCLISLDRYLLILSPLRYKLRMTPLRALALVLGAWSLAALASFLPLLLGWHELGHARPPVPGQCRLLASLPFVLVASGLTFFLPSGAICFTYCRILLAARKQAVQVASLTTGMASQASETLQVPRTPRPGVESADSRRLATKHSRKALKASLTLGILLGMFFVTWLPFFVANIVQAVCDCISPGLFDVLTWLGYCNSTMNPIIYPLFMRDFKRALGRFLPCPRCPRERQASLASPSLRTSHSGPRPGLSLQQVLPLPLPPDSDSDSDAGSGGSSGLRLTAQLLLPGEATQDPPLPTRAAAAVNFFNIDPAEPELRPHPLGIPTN
Histamine H4 receptor, sequence (Q9H3N8 whole entry): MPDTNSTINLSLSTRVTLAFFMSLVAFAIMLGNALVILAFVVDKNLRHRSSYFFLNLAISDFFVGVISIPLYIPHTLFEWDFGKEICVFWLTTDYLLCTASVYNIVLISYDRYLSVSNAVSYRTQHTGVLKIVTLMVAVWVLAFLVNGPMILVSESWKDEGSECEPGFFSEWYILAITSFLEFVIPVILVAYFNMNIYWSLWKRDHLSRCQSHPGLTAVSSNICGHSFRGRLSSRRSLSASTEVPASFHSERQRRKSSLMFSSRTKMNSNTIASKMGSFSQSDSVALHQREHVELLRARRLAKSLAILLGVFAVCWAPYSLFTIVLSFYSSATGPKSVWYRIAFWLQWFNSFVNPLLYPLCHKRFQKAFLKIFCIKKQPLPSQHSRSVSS

For the compound `COc1cc(OC)c2c(c1)OC[C@@]1(C)NCC[C@@H]21` (racemic), the inhibition in experiment [1], in experiment [5] and in experiment [6] was under 50% in each case. Besides, the Ki in experiment [2], in experiment [3], in [4], in experiment [7], in experiment [8] and in experiment [9] was over 10 µM each time.
Take `C[C@@]12CN(c3ccccc3)c3ccccc3[C@@H]1CCN2` (racemic): the Ki in experiment [2], in experiment [3], in [4], in experiment [7], in [8] and in experiment [9] was over 10 µM in each case.
As for `CC[C@H]1c2cc(OC)ccc2CC[C@@]1(C)N` (racemic), the inhibition in [1], in experiment [5] and in experiment [6] was under 50% throughout. The Ki in experiment [2], in [3], in experiment [4], in [7], in experiment [8] and in experiment [9] was over 10 µM each time.
With `CC[C@H]1c2cc(C)ccc2OC[C@@]1(C)N` (racemic), the inhibition in [1], in experiment [5] and in experiment [6] was under 50% each time. Also, the Ki in [2], in experiment [3], in experiment [4], in experiment [7], in experiment [8] and in experiment [9] was over 10 µM throughout.
In the case of `CC[C@H]1c2ccccc2N(c2ccccc2)C[C@@]1(C)N` (racemic), the Ki in experiment [2] is over 10 µM; in experiment [3], over 10 µM; in experiment [4], over 10 µM; in experiment [7] it was over 10 µM; in experiment [8], 1 µM; in experiment [9], over 10 µM.

As usually defined, the inhibition is the drop in the measured response relative to a control, in per cent. As usually defined, the Ki is a measure of affinity in units of concentration, obtained from inhibition or displacement.
